Measurements: ChEMBL document CHEMBL1629694, “Inhibition of dengue virus RNA synthesis by an adenosine nucleoside” (Antimicrob Agents Chemother, 2010)
Active and inactive are the calls of the source. The rule behind the calls is not given here.

How the values were obtained:
dengue virus type 2 [1] = experiment: Antiviral activity against at 0.3 MOI Dengue virus 2 infected in human A549 cells assessed as level of E protein after 48 hrs by ELISA; type: functional, organism-based; details: A549, 48 h
Summary of the method: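 CFI assay: A549 cells (2 × 10^4/well) seeded and infected the next day with DENV-2 at MOI 0.3 for 1 h, compound added to the inoculum. Medium then replaced with fresh medium containing compound. Cells methanol-fixed on day 2 p.i. E protein detected by ELISA (mAb 4G2, HRP anti-mouse IgG). EC50 from nonlinear regression.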

[2] = Cytotoxicity against human A549 cells assessed as intracellular ATP level by Celltiter-Glo luminescent assay; type: cell-based
dengue virus type 2 [3] = experiment: Antiviral activity against at 0.3 MOI of Dengue virus 2 infected in hamster BHK21 cells assessed as reduction in viral titer at 6 uM after 48 hrs postinfection; type: functional, organism-based; details: BHK-21, 0.3 M
Summary of the method: (§1)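 BHK-21 cells infected with DENV-2 at MOI 0.3 and treated immediately with graded compound concentrations. Viral titers in culture fluid determined at 48 h p.i.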

dengue virus type 2 [4] = experiment: Antiviral activity against at 1 MOI of Dengue virus 2 infected in hamster BHK21 cells assessed as decrease in viral NS3 protein expression at 3 uM after 35 hrs post-transfection by […]; type: functional, organism-based; details: BHK-21, 1 M
Summary of the method: (§2)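 Replicon-electroporated BHK-21 cells treated immediately with 1 or 3 μM compound, with 0.9% DMSO control. Cells lysed at 24 and 35 h p.t. NS3 detected by Western blot with in-house rabbit anti-NS3 (1:5,000). γ-Tubulin (1:1,000) served as reference, with HRP secondary antibodies (1:8,000).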

dengue virus type 2 [5] = experiment: Antiviral activity against Dengue virus 2 infected in human HEK293 cells assessed as level of viral titer after 48 hrs by luciferase reporter gene assay in presence of siRNA targeting deoxycytidine kinase; type: functional, organism-based
dengue virus type 2 [6] = experiment: Antiviral activity against at 1 MOI of Dengue virus 2 infected in hamster BHK21 cells assessed as decrease in viral RNA synthesis at 1 uM after 35 hrs post-transfection by luciferase reporter gene assay; type: functional, organism-based; details: BHK-21, 1 M
Summary of the method: (§3)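 DENV-2 luciferase replicon RNA (10 μg) electroporated into 8 × 10^6 BHK-21 cells, then seeded at 3.2 × 10^5/well. Cells incubated immediately with 1 or 3 μM compound, with 0.9% DMSO (final) as control. Luciferase measured at 2–4 h (translation of input RNA) and at 24 and 35 h p.t. (RNA synthesis).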

dengue virus type 2 [7] = experiment: Selectivity ratio of EC50 for Dengue virus 2 infected in human HEK293 cells in presence of siRNA targeting adenosine kinase to EC50 for Dengue virus 2 infected in human HEK293 cells in absence of siRNA targeting adenosine kinase; type: functional
Summary of the method: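 siRNA pools (10 pmol, four siRNAs against adenosine kinase or deoxycytidine kinase) reverse-transfected with RNAiMax into HEK-293 cells carrying a DENV-2 luciferase replicon (2 × 10^4/well). After 24 h at 37°C, graded compound concentrations were added. Renilla luciferase was read 3 days later. EC50s were compared with and without siRNA.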

dengue virus type 2 [8] = experiment: Antiviral activity against Dengue virus 2 TSVO1 infected in alpha/beta interferon and INFgamma receptor deficient AG129 mouse assessed as decrease in viral load treated 12 hrs postinfection measured after 3 days of infection […]; type: functional, organism-based
dengue virus type 2 [9] = experiment: Antiviral activity against at 1 MOI of Dengue virus 2 infected in hamster BHK21 cells assessed as decrease in viral RNA synthesis at 3 uM after 2 to 4 hrs post-transfection by luciferase reporter gene assay; type: functional, organism-based; details: BHK-21, 1 M; summary of the method: as §3
dengue virus type 2 [10] = experiment: Antiviral activity against Dengue virus 2 TSVO1 infected in alpha/beta interferon and INFgamma receptor deficient AG129 mouse assessed as […] at 150 mg/kg, po 12 hrs postinfection measured after 3 days of infection […]; type: functional, organism-based; design: dose 150 mg/kg
dengue virus type 2 [11] = experiment: Antiviral activity against at 1 MOI of Dengue virus 2 infected in hamster BHK21 cells assessed as decrease in viral NS3 protein expression at 1 uM after 35 hrs post-transfection by […]; type: functional, organism-based; details: BHK-21, 1 M; summary of the method: as §2
dengue virus type 2 [12] = experiment: Antiviral activity against at 0.3 MOI of Dengue virus 2 infected in hamster BHK21 cells assessed as reduction in viral titer after 48 hrs postinfection; type: functional, organism-based; summary of the method: as §1
dengue virus type 2 [13] = experiment: Antiviral activity against at 1 MOI of Dengue virus 2 infected in hamster BHK21 cells assessed as decrease in viral RNA synthesis at 1 uM after 24 hrs post-transfection by luciferase reporter gene assay; type: functional, organism-based; details: BHK-21, 1 M; summary of the method: as §3
Plasma = experiment: Drug uptake in rat plasma at 25 mg/kg, po by […]; type: ADME, organism-based; design: dose 25 mg/kg, route oral; details: in vivo
Summary of the method: (§4)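 Male Han-Wistar rats given 14C-labeled compound (label at adenine C-2) as a single intravenous 5 mg/kg or oral 25 mg/kg dose. Plasma and blood pellets sampled over time; pellets first taken up in 2 volumes of pH 2.5 ammonium formate/0.1% formic acid. Extraction in ice-cold acetonitrile (3:1). Metabolites profiled by HPLC with off-line radioactivity detection and identified by MS.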

dengue virus type 2 [14] = experiment: Antiviral activity against Dengue virus 2 infected in human A549 cells assessed as level of E protein production up to 20 uM by ELISA in presence of 0.2 uM adenosine kinase inhibitor iodotubercidin; type: functional, organism-based
Summary of the method: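 CFI assay in A549 cells with iodotubercidin at 0.2 μM and test compound up to 20 μM. Cells infected with DENV-2 at MOI 0.3 for 1 h with compound in the inoculum, then refed with compound-containing medium. Methanol fixation on day 2 p.i. E protein read by 4G2/HRP ELISA.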

dengue virus type 2 [15] = experiment: Antiviral activity against Dengue virus 2 infected in human HEK293 cells assessed as level of viral titer after 48 hrs by luciferase reporter gene assay in presence of siRNA targeting adenosine kinase; type: functional, organism-based; details: HEK293, 48 h
Blood [16] = experiment: Drug uptake in rat blood assessed as mono-derivatives of compound level at 25 mg/kg, po by […]; type: ADME, organism-based; design: dose 25 mg/kg, route oral; details: in vivo; summary of the method: as §4
Blood [17] = experiment: Drug uptake in rat blood assessed as di-derivatives of compound level at 25 mg/kg, po by […]; type: ADME, organism-based; design: dose 25 mg/kg, route oral; details: in vivo; summary of the method: as §4
dengue virus type 2 [18] = experiment: Antiviral activity against at 1 MOI of Dengue virus 2 infected in hamster BHK21 cells assessed as decrease in viral NS3 protein expression at 1 uM after 24 hrs post-transfection by […]; type: functional, organism-based; details: BHK-21, 1 M; summary of the method: as §2
Blood [19] = experiment: Drug uptake in rat blood assessed as tri-derivatives of compound level at 25 mg/kg, po by […]; type: ADME, organism-based; design: dose 25 mg/kg, route oral; details: in vivo; summary of the method: as §4
dengue virus type 2 [20] = experiment: Antiviral activity against at 1 MOI of Dengue virus 2 infected in hamster BHK21 cells assessed as decrease in viral RNA synthesis at 3 uM after 24 hrs post-transfection by luciferase reporter gene assay; type: functional, organism-based; details: BHK-21, 1 M; summary of the method: as §3
dengue virus type 2 [21] = experiment: Antiviral activity against at 1 MOI of Dengue virus 2 infected in hamster BHK21 cells assessed as decrease in viral RNA synthesis at 1 uM after 2 to 4 hrs post-transfection by luciferase reporter gene assay; type: functional, organism-based; details: BHK-21, 1 M; summary of the method: as §3
dengue virus type 2 [22] = experiment: Antiviral activity against at 1 MOI of Dengue virus 2 infected in hamster BHK21 cells assessed as viral titer after 48 hrs postinfection by plaque assay; type: functional, organism-based; details: BHK-21, 1 M
[23] = Cytotoxicity against hamster BHK21 cells assessed as intracellular ATP level upto 100 uM by Celltiter-Glo luminescent assay; type: cell-based, Mesocricetus auratus; details: bhk-21
Summary of the method: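 CC50 estimated from intracellular ATP by CellTiter-Glo luminescence. BHK-21 cells were tested up to 100 μM.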

dengue virus type 2 [24] = experiment: Antiviral activity against at 1 MOI of Dengue virus 2 infected in hamster BHK21 cells assessed as decrease in viral RNA synthesis at 3 uM after 35 hrs post-transfection by luciferase reporter gene assay; type: functional, organism-based; details: BHK-21, 1 M; summary of the method: as §3
dengue virus type 2 [25] = experiment: Antiviral activity against at 1 MOI of Dengue virus 2 infected in hamster BHK21 cells assessed as decrease in viral NS3 protein expression at 3 uM after 24 hrs post-transfection by […]; type: functional, organism-based; details: BHK-21, 1 M; summary of the method: as §2
dengue virus type 2 [26] = experiment: Antiviral activity against 3x10^7 PFU Dengue virus 2 D2S10 infected in alpha/beta interferon and INFgamma receptor deficient AG129 mouse assessed as protection against lethal virus challenge at 75 mg/kg, po treated 12 hrs postinfection by HPLC; type: functional, organism-based; design: dose 75 mg/kg
Summary of the method: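 AG129 mice infected intravenously with 3 × 10^7 PFU of mouse-adapted DENV-2 strain D2S10. A single 75 mg/kg dose given at 12 h postinfection. Read-out was survival after the lethal challenge.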

dengue virus type 2 [27] = experiment: Antiviral activity against Dengue virus 2 TSVO1 infected in alpha/beta interferon and INFgamma receptor deficient AG129 mouse assessed as decrease in viral load at 300 mg/kg, po 12 hrs postinfection […]; type: functional, organism-based; design: dose 300 mg/kg

CC#C[C@@]1(O)[C@H](O)[C@@H](CO)O[C@H]1n1cnc2c(N)ncnc21
EC50 (dengue virus type 2 [1]): > 100 µM | CC50 [2]: > 100 µM

C#C[C@@]1(O)[C@H](O)[C@@H](CO)O[C@H]1n1ccc2c(N)ncnc21
Activity (dengue virus type 2 [3]): Active | Activity (dengue virus type 2 [4]): Active | Activity (dengue virus type 2 [5]): Active | Activity (dengue virus type 2 [6]): Active | Selectivity ratio (dengue virus type 2 [7]): 11 | Activity (dengue virus type 2 [8]): Active | Activity (dengue virus type 2 [9]): inactive | Activity (dengue virus type 2 [10]): inactive | Activity (dengue virus type 2 [11]): Active | Activity (dengue virus type 2 [12]; BHK-21, 0.3 M): Dose-dependent effect | EC50 (dengue virus type 2 [12]; BHK-21, 48 h): 0.7 µM | Activity (dengue virus type 2 [13]): Active | Drug uptake (Plasma): Active | EC50 (dengue virus type 2 [1]): 0.7 µM | Activity (dengue virus type 2 [14]): inactive | CC50 [2]: > 100 µM | EC50 (dengue virus type 2 [15]): 9.2 µM | Drug uptake (Blood [16]): Active | Drug uptake (Blood [17]): Active | Activity (dengue virus type 2 [18]): Active | Drug uptake (Blood [19]): Active | Activity (dengue virus type 2 [20]): Active | Activity (dengue virus type 2 [21]): inactive | Activity (dengue virus type 2 [22]): Active | Activity [23]: Non-toxic | Activity (dengue virus type 2 [24]): Active | Activity (dengue virus type 2 [25]): Active | Activity (dengue virus type 2 [26]): Active | Activity (dengue virus type 2 [27]): inactive

C#C[C@@]1(O)[C@H](O)[C@@H](CO)O[C@H]1n1cc(F)c2c(N)ncnc21
EC50 (dengue virus type 2 [1]): 0.42 µM | CC50 [2]: 44 µM

C[C@@]1(O)[C@H](O)[C@@H](CO)O[C@H]1n1cnc2c(N)ncnc21
EC50 (dengue virus type 2 [1]): 1.12 µM | CC50 [2]: > 50 µM

CC[C@@]1(O)[C@H](O)[C@@H](CO)O[C@H]1n1cnc2c(N)ncnc21
EC50 (dengue virus type 2 [1]): > 100 µM | CC50 [2]: > 100 µM

C#C[C@@]1(O)[C@H](O)[C@@H](CO)O[C@H]1n1cc(C(N)=O)c2c(N)ncnc21
EC50 (dengue virus type 2 [1]): 2 µM | CC50 [2]: 62 µM

C#C[C@@]1(O)[C@H](O)[C@@H](CO)O[C@H]1n1cnc2c(=O)[nH]c(N)nc21
EC50 (dengue virus type 2 [1]): > 100 µM | CC50 [2]: > 100 µM

C#C[C@@]1(O)[C@H](O)[C@@H](CO)O[C@H]1n1cnc2c(N)ncnc21
EC50 (dengue virus type 2 [1]): 1.41 µM | CC50 [2]: 40 µM

C#C[C@@]1(O)[C@H](O)[C@@H](CO)O[C@H]1n1cc(C#N)c2c(N)ncnc21
EC50 (dengue virus type 2 [1]): 3.1 µM | CC50 [2]: > 100 µM

C#C[C@@]1(O)[C@H](O)[C@@H](CO)O[C@H]1n1ccc(N)nc1=O [2'-ETHYNYL-D-CYTIDINE]
EC50 (dengue virus type 2 [1]): > 100 µM | CC50 [2]: > 100 µM

C=C[C@@]1(O)[C@H](O)[C@@H](CO)O[C@H]1n1cnc2c(N)ncnc21
EC50 (dengue virus type 2 [1]): > 50 µM | CC50 [2]: > 59 µM
